From ChEMBL document CHEMBL2029271, “Design and synthesis of cannabinoid receptor 1 antagonists for peripheral selectivity” (J Med Chem, 2012) come the findings set out here.

SMILES strings stand for the structures.

Data set [1] concerns the target T1, Cannabinoid receptor 1 (Homo sapiens, UniProt P21554). Kind of data set: biochemical. The data set is classed as cell-based, CHO-K1.
For a further data set, the target named is Cannabinoid receptor 2 (Homo sapiens, UniProt P34972). Kind of data set: Displacement of [3H]CP55940 from CB2 receptor expressed in CHO-K1 cells. The data set is classed as cell-based. Background: Displacement assays read how much labelled ligand stays bound in the presence of the test substance.
The species entered for a further data set is Homo sapiens. Kind of data set: Selectivity ratio of Ki for CB2 receptor to Ki for human CB1 receptor.
In the next data set the test system is MDCK. Kind of data set: Permeability from apical to basal side of MDCK cells expressing human mdr1 gene. Conditions: dog. The format is ADME, cell-based, Canis lupus familiaris. The gist of the method:
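MDCK-mdr1 cells grown 4 days to confluence on Transwell-type filters in DMEM/F12 with 10% FBS and antibiotics. Compound added apically at 3.16 μM in HBSS with 25 mM D-glucose, HEPES-buffered to pH 7.4; 1 hr at 37°C. Apical and basal samples collected and analysed by LC-MS/MS (MRM).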

In data set [2] the target is T1, Cannabinoid receptor 1. To be noted: CHO-K1.
Data set [3] can be described thus: Metabolic stability in human hepatic S9 fraction assessed as compound remaining at 10 uM after 120 mins. The data set is classed as ADME, Liver. To be noted: s9, 2 h. The gist of the method: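 Human hepatic S9 (1 mg/ml) with 10 μM final compound in 50 mM potassium phosphate pH 7.4, 3 mM MgCl2, NADPH regenerating system (NADP 1 mM, glucose-6-phosphate 5 mM, G6PDH 1 unit/ml). Triplicates sampled at 0, 15, 30, 60, 120 min; stopped with 3 volumes acetonitrile; LC-MS/MS (MRM) against matrix standard curves; % parent remaining at 120 min.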

The next data set concerns Plasma. Kind of data set: Metabolic stability in human plasma assessed as compound remaining at 10 uM preincubated for 5 mins measured after 60 mins. The data set is classed as ADME, cell-free. To be noted: 1 h. The procedure, abridged:
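Human plasma, 1 ml per sample at 37°C, 5 min pre-incubation, then compound at 10 μM final, sampled at 0, 30 and 60 min. Reactions stopped with acetonitrile; LC-MS/MS (MRM) quantitation with standards in blank matrix; % parent remaining at 60 min.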
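For Ke in this document: antagonism measured as blockade of CP55940-evoked intracellular Ca2+ rise, read fluorometrically, in cells additionally carrying Galphaq16.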

Chain of Cannabinoid receptor 2 (P34972 whole entry): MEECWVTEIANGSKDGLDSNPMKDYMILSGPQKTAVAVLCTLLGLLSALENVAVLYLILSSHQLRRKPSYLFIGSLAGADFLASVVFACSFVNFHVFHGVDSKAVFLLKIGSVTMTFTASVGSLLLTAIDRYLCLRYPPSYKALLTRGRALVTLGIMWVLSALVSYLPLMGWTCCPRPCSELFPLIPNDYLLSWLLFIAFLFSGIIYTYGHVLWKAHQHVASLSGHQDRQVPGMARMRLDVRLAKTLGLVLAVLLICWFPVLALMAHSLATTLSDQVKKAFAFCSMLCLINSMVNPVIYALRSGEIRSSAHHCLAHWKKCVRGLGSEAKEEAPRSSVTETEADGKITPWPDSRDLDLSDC
T1 sequence (P21554 whole entry): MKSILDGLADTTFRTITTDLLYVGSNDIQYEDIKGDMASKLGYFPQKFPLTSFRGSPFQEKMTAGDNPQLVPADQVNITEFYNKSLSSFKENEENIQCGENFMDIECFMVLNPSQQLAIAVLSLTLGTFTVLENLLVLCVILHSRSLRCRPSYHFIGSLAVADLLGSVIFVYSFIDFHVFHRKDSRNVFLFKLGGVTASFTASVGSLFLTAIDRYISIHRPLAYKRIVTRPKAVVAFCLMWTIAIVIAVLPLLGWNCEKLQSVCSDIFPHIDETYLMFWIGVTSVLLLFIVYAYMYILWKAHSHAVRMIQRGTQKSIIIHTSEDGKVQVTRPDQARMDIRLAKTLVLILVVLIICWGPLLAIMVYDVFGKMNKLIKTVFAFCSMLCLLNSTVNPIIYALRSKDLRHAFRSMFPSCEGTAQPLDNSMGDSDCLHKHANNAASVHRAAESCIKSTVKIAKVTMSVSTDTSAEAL

On to `CCOC(=O)N1CCC[C@@H](NC(=O)c2nn(-c3ccc(Cl)cc3Cl)c(-c3ccc(Cl)cc3)c2C)C1`, for which the Ki – broadly, a dissociation constant, usually derived from enzyme kinetics or from competition with a known ligand – at Cannabinoid receptor 1 [1] is 17.5 nM; on Cannabinoid receptor 2, 2510 nM. Also, the Ratio Ki in the data set listed under Homo sapiens was determined as 143. Moreover, the permeability in the data set on MDCK was under 1%. The compound further came in with a Ke at Cannabinoid receptor 1 [2] of 10.4 nM.

As for `Cc1c(C(=O)N[C@@H]2CCCN(S(C)(=O)=O)C2)nn(-c2ccc(Cl)cc2Cl)c1-c1ccc(Cl)cc1`, the Ki on Cannabinoid receptor 1 [1] turned out to be 11.8 nM; on Cannabinoid receptor 2, 1250 nM. In the data set listed under Homo sapiens, the Ratio Ki stood at 106. This compound had a permeability in the data set on MDCK of under 1%. Also, the Ke on Cannabinoid receptor 1 [2] is 7 nM.

Consider `Cc1c(C(=O)N[C@H]2CCCN(S(C)(=O)=O)C2)nn(-c2ccc(Cl)cc2Cl)c1-c1ccc(Cl)cc1`, for which the results for the Ki on Cannabinoid receptor 1 [1] and on Cannabinoid receptor 2 were 77.9 nM and 10900 nM, respectively. Further, the Ratio Ki in the data set filed under Homo sapiens came to 140. The compound further gave a permeability with MDCK of under 1%. Moreover, the Ke at Cannabinoid receptor 1 [2] is 62 nM.

Take `Cc1c(C(=O)N2CCC(NC(=O)OC(C)(C)C)(c3ccccc3)CC2)nn(-c2ccc(Cl)cc2Cl)c1-c1ccc(Cl)cc1`: in the data set filed under Homo sapiens, the Ratio Ki was found to be 49.9. Also, the permeability in the data set on MDCK is under 1%. For the same compound, the Stability was 88% in data set [3] and over 90% with Plasma. In addition, at Cannabinoid receptor 1 [2], the Ke was found to be 20.2 nM.

For the compound `Cc1c(C(=O)NN2CCCCC2)nn(-c2ccc(Cl)cc2Cl)c1-c1ccc(Cl)cc1` [RIMONABANT], the Stability in data set [3] is given as 47%; with Plasma, over 90%.

As to `CCOC(=O)N1CCC[C@H](NC(=O)c2nn(-c3ccc(Cl)cc3Cl)c(-c3ccc(Cl)cc3)c2C)C1`, the Ki was found to be 65.5 nM at Cannabinoid receptor 1 [1] and 5420 nM at Cannabinoid receptor 2. In addition, in the data set listed under Homo sapiens, the Ratio Ki worked out at 83. In the data set on MDCK, this compound gave a permeability of under 1%. The compound also yielded a Ke at Cannabinoid receptor 1 [2] of 75 nM.

Consider `CCCCCCNC(=O)NC1(c2ccccc2)CCN(C(=O)c2nn(-c3ccc(Cl)cc3Cl)c(-c3ccc(Cl)cc3)c2C)CC1`, for which the Ratio Ki in the data set listed under Homo sapiens worked out at 62. Moreover, in the data set with MDCK, the permeability is given as under 1%. The Ke at Cannabinoid receptor 1 [2] turned out to be 0.5 nM.

In the case of `Cc1c(C(=O)N[C@@H]2CCCN(C(=O)OC(C)(C)C)C2)nn(-c2ccc(Cl)cc2Cl)c1-c1ccc(Cl)cc1`, the values for the Ki on Cannabinoid receptor 1 [1] and at Cannabinoid receptor 2 were 22.3 nM and 6720 nM, respectively. Also, the Ratio Ki in the data set filed under Homo sapiens worked out at 302. In the data set on MDCK, this compound registered a permeability of under 1%. This compound had a Ke at Cannabinoid receptor 1 [2] of 52 nM.

`Cc1c(C(=O)NC2CCN(C(=O)NC(C)C)CC2)nn(-c2ccc(Cl)cc2Cl)c1-c1ccc(Cl)cc1`: the Ki at Cannabinoid receptor 1 [1] was 86 nM; at Cannabinoid receptor 2, 9790 nM. The Ratio Ki in the data set listed under Homo sapiens amounted to 114. For the same compound, in the data set with MDCK, the permeability was found to be 14%. In addition, the Ke at Cannabinoid receptor 1 [2] worked out at 16.7 nM.

As to `Cc1c(C(=O)NCC2CCC(CNS(C)(=O)=O)CC2)nn(-c2ccc(Cl)cc2Cl)c1-c1ccc(Cl)cc1` (configuration not stated), the Stability in data set [3] is recorded as 37%; in the data set on Plasma it was over 90%.

For the compound `CCOC(=O)N1CCC(NC(=O)c2nn(-c3ccc(Cl)cc3Cl)c(-c3ccc(Cl)cc3)c2C)CC1`, the results for the Ki at Cannabinoid receptor 1 [1] and at Cannabinoid receptor 2 were 9.2 nM and 3000 nM, respectively. Further, the Ratio Ki in the data set listed under Homo sapiens was found to be 326. Moreover, the permeability in the data set with MDCK is on record as under 1%. On Cannabinoid receptor 1 [2], this compound came in with a Ke of 3 nM.

With `CCCCNC(=O)NC1(c2ccccc2)CCN(C(=O)c2nn(-c3ccc(Cl)cc3Cl)c(-c3ccc(Cl)cc3)c2C)CC1`, the Ratio Ki in the data set filed under Homo sapiens is 178. The permeability in the data set on MDCK is under 1%. This compound gave a Ke on Cannabinoid receptor 1 [2] of 0.4 nM.

In the case of `Cc1c(C(=O)NCC2CCC(CNS(N)(=O)=O)CC2)nn(-c2ccc(Cl)cc2Cl)c1-c1ccc(Cl)cc1` (configuration not stated), the Stability in data set [3] is 62%; in the data set with Plasma it was over 90%.

With `CC(=O)N1CCC[C@H](NC(=O)c2nn(-c3ccc(Cl)cc3Cl)c(-c3ccc(Cl)cc3)c2C)C1`, the Ki at Cannabinoid receptor 1 [1] came to 39.1 nM; on Cannabinoid receptor 2, 4350 nM. In addition, in the data set filed under Homo sapiens, the Ratio Ki came to 111. In the data set on MDCK, this compound came in with a permeability of 14%. On Cannabinoid receptor 1 [2], this compound displayed a Ke of 86 nM.
